Measured values published in ChEMBL document CHEMBL3870311, “Synthesis and biological evaluation of C1-O-substituted-3-(3-butylamino-2-hydroxy-propoxy)-xanthen-9-one as topoisomerase IIα catalytic inhibitors” (Eur J Med Chem, 2016).
Structures can show the parent of a compound that is named as a salt. Active and inactive are the calls of the source. The rule behind the calls is not given here.

Key:
[1] = target: T1, DNA topoisomerase 2-alpha (Homo sapiens, UniProt P11388); assay: Inhibition of human topoisomerase-2 alpha at 100 uM using supercoiled pBR322 DNA as substrate after 30 mins by agarose gel electrophoresis method relative to control
[2] = target: T1, DNA topoisomerase 2-alpha; assay: Inhibition of human topoisomerase-2 alpha at 20 uM using supercoiled pBR322 DNA as substrate after 30 mins by agarose gel electrophoresis relative to control
[3] = Cytotoxicity against human HCT15 cells assessed as reduction in cell growth after 72 hrs by CCK8 assay; assay type: functional, cell-based; conditions: HCT-15, 72 h
Procedure, shortened: (§1)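 Cells (2~4 x 10^4 per well) seeded overnight in media with 10% FBS, 37 °C, 5% CO₂, then exposed to graded compound concentrations for 72 h. CCK-8 solution added for a further 4 h; absorbance read at 450 nm. IC₅₀ from four-parameter logistic fit; adriamycin, etoposide and camptothecin as positive controls.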

[4] = Cytotoxicity against human T47D cells assessed as reduction in cell growth after 72 hrs by CCK8 assay; assay type: functional, cell-based; procedure, shortened: as §1
[5] = Cytotoxicity against human HeLa cells assessed as reduction in cell growth after 72 hrs by CCK8 assay; assay type: functional, cell-based; procedure, shortened: as §1
[6] = Cytotoxicity against human NCI-N87 cells assessed as reduction in cell growth after 72 hrs by CCK8 assay; assay type: functional, cell-based; conditions: NCI-N87, 72 h; procedure, shortened: as §1
[7] = target: T1, DNA topoisomerase 2-alpha; assay: Inhibition of topoisomerase-2 alpha catalytic activity in human T47D cells assessed as increase in free topoisomerase-2 alpha level at 50 uM after 2 hrs by Western blot method; assay type: cell-based
Procedure, shortened: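 T47D cells (2 x 10^5 per well) seeded overnight, treated 2 h at 37 °C with 50 µM compound or etoposide in serum-free RPMI. Harvested cells washed in PBS, lysed in 62.5 mM Tris-HCl pH 6.8, 1 mM EDTA, 2% SDS with sonication; cleared supernatant run on 10% SDS-PAGE and free topo IIα detected by Western blot.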

T1 sequence (P11388 whole entry): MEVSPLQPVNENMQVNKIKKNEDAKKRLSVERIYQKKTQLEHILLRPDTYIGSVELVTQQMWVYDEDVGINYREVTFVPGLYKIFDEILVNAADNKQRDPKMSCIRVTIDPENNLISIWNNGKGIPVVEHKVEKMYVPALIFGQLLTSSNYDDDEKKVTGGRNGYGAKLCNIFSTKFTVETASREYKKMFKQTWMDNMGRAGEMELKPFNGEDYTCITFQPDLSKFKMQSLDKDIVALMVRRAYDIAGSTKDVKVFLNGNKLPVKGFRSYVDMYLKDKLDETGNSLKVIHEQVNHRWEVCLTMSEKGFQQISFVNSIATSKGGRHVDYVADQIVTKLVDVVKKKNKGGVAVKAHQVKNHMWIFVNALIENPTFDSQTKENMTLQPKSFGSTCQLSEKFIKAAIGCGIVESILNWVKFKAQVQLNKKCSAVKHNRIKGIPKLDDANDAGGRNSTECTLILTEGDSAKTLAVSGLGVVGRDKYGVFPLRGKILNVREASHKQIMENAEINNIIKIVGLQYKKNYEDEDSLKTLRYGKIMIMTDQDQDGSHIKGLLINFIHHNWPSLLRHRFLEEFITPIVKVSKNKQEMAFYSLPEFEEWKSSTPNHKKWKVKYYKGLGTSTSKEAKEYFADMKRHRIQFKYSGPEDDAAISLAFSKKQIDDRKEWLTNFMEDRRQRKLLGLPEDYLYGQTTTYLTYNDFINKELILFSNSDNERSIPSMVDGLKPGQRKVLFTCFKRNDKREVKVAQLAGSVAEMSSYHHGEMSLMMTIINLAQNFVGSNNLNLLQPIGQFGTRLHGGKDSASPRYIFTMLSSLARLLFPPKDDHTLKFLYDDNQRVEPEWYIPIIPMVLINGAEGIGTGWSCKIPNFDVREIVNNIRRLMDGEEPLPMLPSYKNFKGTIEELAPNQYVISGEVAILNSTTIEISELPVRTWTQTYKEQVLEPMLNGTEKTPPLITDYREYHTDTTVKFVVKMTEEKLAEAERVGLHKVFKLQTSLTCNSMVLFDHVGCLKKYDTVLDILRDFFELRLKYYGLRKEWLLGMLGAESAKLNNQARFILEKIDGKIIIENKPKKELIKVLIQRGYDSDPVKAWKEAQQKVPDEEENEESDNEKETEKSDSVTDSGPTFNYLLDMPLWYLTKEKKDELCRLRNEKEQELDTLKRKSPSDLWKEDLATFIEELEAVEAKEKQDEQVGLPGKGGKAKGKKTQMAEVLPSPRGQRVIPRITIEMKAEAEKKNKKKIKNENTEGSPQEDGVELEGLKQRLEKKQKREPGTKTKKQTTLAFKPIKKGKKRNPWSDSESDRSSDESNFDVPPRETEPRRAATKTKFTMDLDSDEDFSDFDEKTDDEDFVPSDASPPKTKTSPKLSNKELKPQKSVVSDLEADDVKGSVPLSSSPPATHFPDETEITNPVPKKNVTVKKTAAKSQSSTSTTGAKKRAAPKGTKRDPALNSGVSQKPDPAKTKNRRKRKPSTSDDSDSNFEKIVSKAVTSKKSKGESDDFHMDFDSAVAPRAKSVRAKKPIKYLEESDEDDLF

SMILES	inhibition [1]	inhibition [2]	IC50 [3]	IC50 [4]	IC50 [5]	IC50 [6]	inhibition [7]
CCCCNCC(O)COc1cc(OCc2ccccc2)c2c(=O)c3ccccc3oc2c1 (configuration not stated)	65.4%	22.2%	3090 nM	2810 nM	7050 nM	1440 nM	–
COc1cccc2c(=O)c3c(OCc4cccc(C(F)(F)F)c4)cc(OCC4CO4)cc3oc12 (configuration not stated)	0%	–	360 nM	2870 nM	4270 nM	2240 nM	–
COc1ccc(COc2cc(OCC3CO3)cc3oc4ccccc4c(=O)c23)cc1 (configuration not stated)	0%	–	1720 nM	2960 nM	1580 nM	3730 nM	–
COc1cccc2c(=O)c3c(OCc4ccccc4)cc(OCC4CO4)cc3oc12 (configuration not stated)	3.3%	–	340 nM	2020 nM	1660 nM	1750 nM	–
COc1cccc2c(=O)c3c(OC(C)C)cc(OCC4CO4)cc3oc12 (configuration not stated)	1.5%	–	310 nM	1750 nM	1870 nM	3120 nM	–
CCCCNCC(O)COc1cc(OCc2cccc(C(F)(F)F)c2)c2c(=O)c3cccc(OC)c3oc2c1 (configuration not stated)	58.1%	14.2%	2620 nM	2000 nM	2620 nM	1980 nM	–
COc1cccc(COc2cc(OCC3CO3)cc3oc4c(OC)cccc4c(=O)c23)c1 (configuration not stated)	0%	–	350 nM	4050 nM	2430 nM	1320 nM	–
CCCCNCC(O)COc1cc(OCCCC)c2c(=O)c3cccc(OC)c3oc2c1 (configuration not stated)	24.2%	–	6020 nM	1130 nM	7650 nM	1640 nM	–
CCCCNCC(O)COc1cc(OCC)c2c(=O)c3ccccc3oc2c1 (configuration not stated)	4.8%	–	28200 nM	7020 nM	> 50000 nM	1770 nM	–
COc1cccc2c1C(=O)c1c(O)c3c(c(O)c1C2=O)C[C@@](O)(C(=O)CO)C[C@@H]3O[C@H]1C[C@H](N)[C@H](O)[C@H](C)O1 [DOXORUBICIN HYDROCHLORIDE]	–	–	–	1420 nM	1700 nM	710 nM	–
CCCCNCC(O)COc1cc(OC(C)C)c2c(=O)c3ccccc3oc2c1 (configuration not stated)	1.5%	–	43400 nM	4710 nM	36600 nM	2050 nM	–
O=c1c2ccccc2oc2cc(OCC3CO3)cc(OCc3ccccc3)c12 (configuration not stated)	0%	–	1500 nM	3060 nM	1920 nM	5070 nM	–
CCOc1cc(OCC2CO2)cc2oc3c(OC)cccc3c(=O)c12 (configuration not stated)	2.5%	–	820 nM	830 nM	1170 nM	1190 nM	–
CCCCNCC(O)COc1cc(OCc2ccccc2)c2c(=O)c3cccc(OC)c3oc2c1 (configuration not stated)	51.6%	11.1%	2080 nM	2400 nM	2250 nM	1230 nM	–
CCCCNCC(O)COc1cc(OCc2ccc(OC)cc2)c2c(=O)c3ccccc3oc2c1 (configuration not stated)	55.9%	21.1%	2170 nM	1410 nM	4810 nM	1800 nM	–
CCCCCOc1cc(OCC2CO2)cc2oc3c(OC)cccc3c(=O)c12 (configuration not stated)	5%	–	370 nM	4570 nM	4060 nM	1690 nM	–
CCCCNCC(O)COc1cc(OCCCC)c2c(=O)c3ccccc3oc2c1 (configuration not stated)	27.1%	–	8610 nM	1540 nM	2070 nM	1630 nM	–
CCCCNCC(O)COc1cc(OCCc2ccc(Cl)cc2)c2c(=O)c3ccccc3oc2c1 (configuration not stated)	94.4%	23 to 23.3%	2130 nM	630 nM	1370 nM	3630 nM	Active
CC(C)Oc1cc(OCC2CO2)cc2oc3ccccc3c(=O)c12 (configuration not stated)	0.1%	–	1630 nM	1940 nM	1620 nM	290 nM	–
COc1ccc(COc2cc(OCC3CO3)cc3oc4c(OC)cccc4c(=O)c23)cc1 (configuration not stated)	0%	–	420 nM	7680 nM	1740 nM	1410 nM	–
COc1cccc2c(=O)c3c(OCCc4cccc(Cl)c4)cc(OCC4CO4)cc3oc12 (configuration not stated)	0%	–	1080 nM	2740 nM	470 nM	1110 nM	–
CC[C@@]1(O)C(=O)OCc2c1cc1n(c2=O)Cc2cc3ccccc3nc2-1 [CAMPTOTHECIN]	–	–	1.4 nM	80 nM	130 nM	600 nM	–

SMILES	inhibition [1]	inhibition [2]	IC50 [3]	IC50 [4]	IC50 [5]	IC50 [6]	inhibition [7]
CCCCNCC(O)COc1cc(OCc2cccc(OC)c2)c2c(=O)c3ccccc3oc2c1 (configuration not stated)	58.7%	19.5%	1910 nM	2570 nM	5860 nM	70 nM	–
CCCCNCC(O)COc1cc(OCCc2cccc(Cl)c2)c2c(=O)c3cccc(OC)c3oc2c1 (configuration not stated)	62.8%	20.4%	1490 nM	190 nM	2600 nM	400 nM	Active
CCCCNCC(O)COc1cc(OCc2cccc(C(F)(F)F)c2)c2c(=O)c3ccccc3oc2c1 (configuration not stated)	64.6%	9.3%	2450 nM	140 nM	2260 nM	240 nM	–
O=c1c2ccccc2oc2cc(OCC3CO3)cc(OCc3cccc(C(F)(F)F)c3)c12 (configuration not stated)	0%	–	5080 nM	2300 nM	4280 nM	1360 nM	–
CCCCCOc1cc(OCC2CO2)cc2oc3ccccc3c(=O)c12 (configuration not stated)	0%	–	3280 nM	> 50000 nM	1790 nM	11000 nM	–
O=c1c2ccccc2oc2cc(OCC3CO3)cc(OCCc3cccc(Cl)c3)c12 (configuration not stated)	0%	–	4130 nM	1360 nM	1460 nM	3180 nM	–
COc1cccc(COc2cc(OCC3CO3)cc3oc4ccccc4c(=O)c23)c1 (configuration not stated)	0%	–	1490 nM	3730 nM	1570 nM	3260 nM	–
CCOc1cc(OCC2CO2)cc2oc3ccccc3c(=O)c12 (configuration not stated)	0%	–	3960 nM	3600 nM	800 nM	3910 nM	–
CCCCCOc1cc(OCC(O)CNCCCC)cc2oc3ccccc3c(=O)c12 (configuration not stated)	29.4%	–	4580 nM	1270 nM	2560 nM	60 nM	–
CCCCOc1cc(OCC2CO2)cc2oc3ccccc3c(=O)c12 (configuration not stated)	0%	–	2450 nM	3750 nM	1810 nM	4550 nM	–
O=c1c2ccccc2oc2cc(OCC3CO3)cc(OCc3cccc(Cl)c3)c12 (configuration not stated)	0%	–	1960 nM	3300 nM	3570 nM	1890 nM	–
O=c1c2ccccc2oc2cc(OCC3CO3)cc(OCCc3ccc(Cl)cc3)c12 (configuration not stated)	0%	–	5270 nM	970 nM	4910 nM	2020 nM	–
CCCCCOc1cc(OCC(O)CNCCCC)cc2oc3c(OC)cccc3c(=O)c12 (configuration not stated)	36.3%	9.5%	1810 nM	780 nM	3840 nM	480 nM	–
CCCCNCC(O)COc1cc(OC(C)C)c2c(=O)c3cccc(OC)c3oc2c1 (configuration not stated)	7.5%	–	9600 nM	2670 nM	14400 nM	80 nM	–
CCCCNCC(O)COc1cc(OCc2cccc(Cl)c2)c2c(=O)c3cccc(OC)c3oc2c1 (configuration not stated)	45.4%	6.3%	1590 nM	670 nM	2400 nM	1160 nM	–
CCCCNCC(O)COc1cc(OCc2cccc(OC)c2)c2c(=O)c3cccc(OC)c3oc2c1 (configuration not stated)	41.6%	12.4%	1740 nM	1360 nM	2300 nM	1320 nM	–
CCCCNCC(O)COc1cc(OCc2cccc(Cl)c2)c2c(=O)c3ccccc3oc2c1 (configuration not stated)	56.3%	22.4%	2240 nM	1170 nM	2830 nM	170 nM	–
CCCCOc1cc(OCC2CO2)cc2oc3c(OC)cccc3c(=O)c12 (configuration not stated)	14.1%	–	220 nM	1630 nM	1080 nM	310 nM	–
COc1cccc2c(=O)c3c(OCc4cccc(Cl)c4)cc(OCC4CO4)cc3oc12 (configuration not stated)	1.7%	–	170 nM	1550 nM	1700 nM	950 nM	–
CCCCNCC(O)COc1cc(OCc2ccc(OC)cc2)c2c(=O)c3cccc(OC)c3oc2c1 (configuration not stated)	44.8%	13.9%	2290 nM	1520 nM	1820 nM	250 nM	–
CCCCNCC(O)COc1cc(OCC)c2c(=O)c3cccc(OC)c3oc2c1 (configuration not stated)	10.7%	–	10600 nM	4280 nM	23500 nM	2240 nM	–
COc1cccc2c(=O)c3c(OCCc4ccc(Cl)cc4)cc(OCC4CO4)cc3oc12 (configuration not stated)	0%	–	45200 nM	> 50000 nM	> 50000 nM	1490 nM	–
